The source made the active and inactive calls. No cut-off for these calls is given here.
Assays:
[1] = target: T1, Solute carrier family 2, facilitated glucose transporter member 1 (Homo sapiens) (UniProt P11166); experiment: Inhibition of transport activity of human GLUT1 expressed in hexose transporter deficient VW4000fgy1 yeast cells assessed as reduction in transporter-mediated [14C]-hexose uptake into cells at 100 uM measured after 10 mins by scintillation counting method relative to control; format: cell-based
T1 sequence (whole entry): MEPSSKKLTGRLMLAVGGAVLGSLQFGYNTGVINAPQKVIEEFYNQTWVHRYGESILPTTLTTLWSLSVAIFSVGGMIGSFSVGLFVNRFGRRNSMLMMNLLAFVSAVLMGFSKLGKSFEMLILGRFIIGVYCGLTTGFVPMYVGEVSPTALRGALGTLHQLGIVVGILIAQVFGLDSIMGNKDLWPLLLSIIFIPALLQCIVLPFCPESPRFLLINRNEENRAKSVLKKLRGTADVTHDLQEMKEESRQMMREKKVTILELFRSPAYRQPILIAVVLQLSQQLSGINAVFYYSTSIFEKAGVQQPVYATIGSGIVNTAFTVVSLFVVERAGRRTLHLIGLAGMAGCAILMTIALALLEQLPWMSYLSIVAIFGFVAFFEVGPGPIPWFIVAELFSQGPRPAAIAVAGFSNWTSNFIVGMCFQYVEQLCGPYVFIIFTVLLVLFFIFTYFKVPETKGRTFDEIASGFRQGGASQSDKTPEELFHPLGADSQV
How it was run: (§1)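 The hxt0 yeast strain expressing one human GLUT was grown at 30 °C and resuspended in PBS pH 7.4 at OD600 ~10. Uptake was started with 14C-glucose at 5 mM final (GLUT1, GLUT4) or 14C-fructose at 10 mM final (GLUT5). It was quenched after 10 min with ice-cold 0.1 M KPi/0.1 M LiCl pH 5.5, filtered and counted by scintillation. Compound at 100 μM with 1% DMSO; DMSO control and phloretin 200 μM (GLUT1/4) or MSNBA 100 μM (GLUT5) as references. Triplicates.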

CCRF-CEM = experiment: Cytotoxicity against human CCRF-CEM cells assessed as reduction in cell viability measured after 48 hrs by Hoechst 33342/propidium iodide staining based imaging analysis; format: functional
How it was run: (§2)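 Cells were seeded at 10,000 per well (HS-27 at 3,000) in 10% FBS RPMI (leukemic lines) or DMEM (MDA-MB-231, HS-27). Compound in DMSO (1% v/v final) at 0.5–100 µM for 48 h. Hoechst 33342 and PI were added 2 h before automated imaging; dead cells were co-stained. Quadruplicates. CC50 was taken by linear interpolation between the two concentrations nearest 50% death.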

[2] = target: Histone deacetylase 4 (Homo sapiens) (UniProt P56524); experiment: Inhibition of recombinant human N-terminal GST-tagged HDAC4 (627 to end residues) expressed in baculovirus infected Sf9 insect cells assessed as residual activity at 50 uM using Boc-Lys(trifluoroacetyl)-AMC as substrate preincubated for 60 mins followed by substrate addition and measured after 60 mins by fluorescence assay relative to control; settings: time 120.0 min
Sequence of Histone deacetylase 4 (Homo sapiens) (P56524 whole entry): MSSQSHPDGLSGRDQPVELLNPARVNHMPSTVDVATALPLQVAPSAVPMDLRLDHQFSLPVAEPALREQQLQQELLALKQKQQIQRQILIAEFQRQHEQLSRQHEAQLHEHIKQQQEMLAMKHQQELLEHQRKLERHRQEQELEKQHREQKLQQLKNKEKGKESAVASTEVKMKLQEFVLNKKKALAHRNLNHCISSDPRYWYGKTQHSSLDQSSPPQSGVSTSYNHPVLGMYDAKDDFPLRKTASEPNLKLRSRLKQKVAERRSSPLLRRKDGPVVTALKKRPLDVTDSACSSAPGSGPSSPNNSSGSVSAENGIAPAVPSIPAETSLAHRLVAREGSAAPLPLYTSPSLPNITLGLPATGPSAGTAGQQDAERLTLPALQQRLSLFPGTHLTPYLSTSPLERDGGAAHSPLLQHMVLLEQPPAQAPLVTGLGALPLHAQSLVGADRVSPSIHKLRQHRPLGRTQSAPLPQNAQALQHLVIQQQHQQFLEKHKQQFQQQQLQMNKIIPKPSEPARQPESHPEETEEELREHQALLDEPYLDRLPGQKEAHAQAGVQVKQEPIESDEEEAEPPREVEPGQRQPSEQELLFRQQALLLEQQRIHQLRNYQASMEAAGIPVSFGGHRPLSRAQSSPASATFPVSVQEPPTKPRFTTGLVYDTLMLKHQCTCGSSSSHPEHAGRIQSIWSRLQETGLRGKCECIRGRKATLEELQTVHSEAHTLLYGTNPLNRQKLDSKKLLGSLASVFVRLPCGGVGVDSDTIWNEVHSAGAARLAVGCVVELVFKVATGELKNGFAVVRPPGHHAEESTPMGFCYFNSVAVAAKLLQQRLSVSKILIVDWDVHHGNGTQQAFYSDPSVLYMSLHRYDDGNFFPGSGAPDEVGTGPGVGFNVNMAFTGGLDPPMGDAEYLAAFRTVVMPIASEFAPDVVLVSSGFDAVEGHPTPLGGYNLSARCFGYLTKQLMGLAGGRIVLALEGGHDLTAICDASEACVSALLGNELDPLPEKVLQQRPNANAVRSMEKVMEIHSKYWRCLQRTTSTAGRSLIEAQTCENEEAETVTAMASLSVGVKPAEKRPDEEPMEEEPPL

K562 = experiment: Cytotoxicity against human K562 cells assessed as reduction in cell viability measured after 48 hrs by Hoechst 33342/propidium iodide staining based imaging analysis; format: functional; how it was run: as §2
[3] = Selectivity index, ratio of CC50 for human HS27 cells to CC50 for human CCRF-CEM cells
How it was run: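 Ratio of HS-27 CC50 to CCRF-CEM CC50. Both came from Hoechst/PI differential nuclear staining imaging after 48 h exposure to 0.5–100 µM, in quadruplicate, with 10,000 CEM or 3,000 HS-27 cells/well. Each CC50 was estimated by linear interpolation between the two concentrations nearest 50% cell death.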

[4] = target: T2, Solute carrier family 2, facilitated glucose transporter member 5 (Homo sapiens) (UniProt P22732); experiment: Inhibition of transport activity of human GLUT5 expressed in hexose transporter deficient VW4000 yeast cells assessed as reduction in transporter-mediated [14C]-fructose uptake into cells at 100 uM measured after 10 mins by scintillation counting method; format: cell-based; how it was run: as §1
T2 sequence (whole entry): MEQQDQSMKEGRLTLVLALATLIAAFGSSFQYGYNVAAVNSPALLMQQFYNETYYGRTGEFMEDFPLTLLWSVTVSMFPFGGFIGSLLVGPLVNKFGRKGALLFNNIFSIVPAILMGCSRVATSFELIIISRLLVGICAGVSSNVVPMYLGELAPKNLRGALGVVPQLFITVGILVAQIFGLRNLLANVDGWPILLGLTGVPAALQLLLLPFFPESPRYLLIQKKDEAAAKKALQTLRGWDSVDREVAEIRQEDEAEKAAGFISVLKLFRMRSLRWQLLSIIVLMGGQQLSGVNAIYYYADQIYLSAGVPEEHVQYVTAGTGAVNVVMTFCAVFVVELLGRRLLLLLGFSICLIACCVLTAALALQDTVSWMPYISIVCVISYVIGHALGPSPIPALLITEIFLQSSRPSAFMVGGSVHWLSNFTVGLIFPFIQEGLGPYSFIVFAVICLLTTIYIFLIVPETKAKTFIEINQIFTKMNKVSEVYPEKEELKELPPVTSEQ

[5] = target: T3, Solute carrier family 2, facilitated glucose transporter member 4 (Homo sapiens, UniProt P14672); experiment: Inhibition of transport activity of human GLUT4 expressed in hexose transporter deficient W4000fgy1 erg4 yeast cells assessed as reduction in transporter-mediated [14C]-hexose uptake into cells measured after 10 mins by scintillation counting method; format: cell-based
T3 sequence (P14672 whole entry): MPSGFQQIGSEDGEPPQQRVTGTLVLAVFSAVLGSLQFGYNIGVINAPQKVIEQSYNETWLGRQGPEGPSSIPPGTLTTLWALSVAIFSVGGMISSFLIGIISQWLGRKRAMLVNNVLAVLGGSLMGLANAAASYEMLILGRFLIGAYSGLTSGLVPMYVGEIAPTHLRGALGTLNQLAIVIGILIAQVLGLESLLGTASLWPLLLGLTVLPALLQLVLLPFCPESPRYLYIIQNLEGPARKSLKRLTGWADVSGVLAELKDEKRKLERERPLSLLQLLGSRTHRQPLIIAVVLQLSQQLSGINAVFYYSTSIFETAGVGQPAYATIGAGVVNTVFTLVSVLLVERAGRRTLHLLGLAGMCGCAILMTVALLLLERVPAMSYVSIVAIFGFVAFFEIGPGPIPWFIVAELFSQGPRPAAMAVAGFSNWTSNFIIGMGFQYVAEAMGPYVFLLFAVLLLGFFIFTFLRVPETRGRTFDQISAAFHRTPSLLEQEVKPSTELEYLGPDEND
How it was run: (§3)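 GLUT1 (VW4000fgy1) or GLUT4 (VW4000fgy1erg4) hxt0 yeast were grown on maltose and then glucose and resuspended in PBS pH 7.4 at OD600 ~10. Compound was used at 0.1–100 μM, final 1% DMSO. Uptake of 5 mM 14C-glucose over 10 min was stopped with ice-cold quench buffer, filtered and counted by scintillation. IC50 was taken from dose-response curves of three independent measurements.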

[6] = target: T4, Solute carrier family 2, facilitated glucose transporter member 1 (Homo sapiens, UniProt P11166); experiment: Inhibition of transport activity of human GLUT1 expressed in hexose transporter deficient VW4000fgy1 yeast cells assessed as reduction in transporter-mediated [14C]-hexose uptake into cells measured after 10 mins by scintillation counting method; format: cell-based; how it was run: as §3
T4 sequence (P11166 whole entry): T1 sequence (whole entry)

Row | SMILES | inhibition [1] | CC50 (CCRF-CEM) | Activity [2] | CC50 (K562) | Selectivity Index [3] | inhibition [4] | IC50 [5] | IC50 [6]
1 | O=C(CN1C(=O)S/C(=C/c2ccco2)C1=O)Nc1ccc(Cl)c(Cl)c1 | > 50% | 7.8 µM | > 50% | 43.3 µM | > 12.8 | inactive | 152 µM | 14.7 µM
2 | O=C(CN1C(=O)S/C(=C/c2ccco2)C1=O)Nc1nc2ccccc2s1 | 100% | 1.7 µM | > 50% | 91.9 µM | > 25.8 | inactive | 6.8 µM | 11.4 µM
